In ChEMBL document CHEMBL5329174, “Discovery of benzoxazole-thiazolidinone hybrids as promising antibacterial agents against Staphylococcus aureus and Enterococcus species” (RSC Med Chem, 2023):
Values after ≈ are worked out from the molar mass of the structure shown.

How the values were obtained:
[1] = tested on: Staphylococcus aureus; assay: Antibacterial activity against methicilin-resistant Staphylococcus aureus NRS 193 assessed as reduction in bacterial growth; format: functional
Outline: (§1)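 CLSI broth microdilution in cation-supplemented Mueller–Hinton broth II. Starter cultures were grown overnight at 37 °C with shaking from a single MHA colony, then diluted by OD600 to ~10^6 CFU/mL. Compounds came from 10 mg/mL DMSO stocks and were tested two-fold from 64 to 0.5 mg/L. Plates were incubated 37 °C for 18–24 h. MIC was taken as the lowest concentration with no visible growth. Three independent runs, each in duplicate.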

[2] = tested on: Enterococcus faecalis; assay: Antibacterial activity against vancomycin-susceptible Enterococcus faecalis NR 31885 assessed as inhibition of bacterial growth incubated for 18 to 24 hrs by broth microdilution assay; format: functional; settings: time 18-24 hrs
Outline: (§2)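 CLSI broth microdilution in cation-supplemented Mueller–Hinton broth II; overnight starter cultures (37 °C, shaking, 18–24 h) adjusted by OD600 to ~10^6 CFU/mL. Compounds dosed from DMSO stocks (10 mg/mL stock) as two-fold dilutions, 64–0.5 mg/L. Plates held 37 °C, 18–24 h. MIC = lowest concentration without visible growth. Three independent runs, each in duplicate.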

[3] = tested on: Staphylococcus aureus; assay: Antibacterial activity against methicilin-resistant Staphylococcus aureus NRS 129 assessed as reduction in bacterial growth; format: functional; outline: as §1
[4] = tested on: Enterococcus faecalis; assay: Antibacterial activity against vancomycin-susceptible Enterococcus faecalis NR 31886 assessed as inhibition of bacterial growth incubated for 18 to 24 hrs by broth microdilution assay; format: functional; settings: time 18-24 hrs; outline: as §2
[5] = tested on: Staphylococcus aureus; assay: Antibacterial activity against vancomycin-resistant Staphylococcus aureus VRS 4 assessed as reduction in bacterial growth; format: functional; outline: as §1
[6] = tested on: Staphylococcus aureus; assay: Antibacterial activity against methicilin-resistant Staphylococcus aureus NRS 186 assessed as reduction in bacterial growth; format: functional; outline: as §1
[7] = tested on: Staphylococcus aureus; assay: Antibacterial activity against vancomycin-resistant Staphylococcus aureus VRS 1 assessed as reduction in bacterial growth; format: functional; outline: as §1
[8] = tested on: Staphylococcus aureus; assay: Antibacterial activity against Staphylococcus aureus ATCC 29213 assessed as reduction in bacterial growth; format: functional; outline: as §2
[9] = tested on: Staphylococcus aureus; assay: Antibacterial activity against methicilin-resistant Staphylococcus aureus NRS 198 assessed as reduction in bacterial growth; format: functional; outline: as §1
[10] = tested on: Enterococcus faecium; assay: Antibacterial activity against vancomycin-resistant Enterococcus faecium NR 31912 assessed as inhibition of bacterial growth
[11] = tested on: Enterococcus faecalis; assay: Antibacterial activity against vancomycin-susceptible Enterococcus faecalis NR 31887 assessed as inhibition of bacterial growth incubated for 18 to 24 hrs by broth microdilution assay; format: functional; settings: time 18-24 hrs; outline: as §2
[12] = Cytotoxicity against african green monkey Vero cells assessed as reduction in cell viability incubated for 72 hrs by MTT assay; format: toxicity, cell-based; settings: chlorocebus sabaeus
Outline: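 Vero (ATCC CCL-81) cells seeded at ~10^3 per well, 37 °C, 5% CO2. After 24 h, compound added at 100–12.5 μg/mL for 72 h. MTT then given for 4 h at 37 °C, formazan dissolved in DMSO, absorbance read at 540 nm. CC50 taken as the concentration giving 50% viability loss; doxorubicin as positive control; triplicate.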

[13] = tested on: Staphylococcus aureus; assay: Antibacterial activity against vancomycin-resistant Staphylococcus aureus VRS 12 assessed as reduction in bacterial growth; format: functional; outline: as §1
[14] = tested on: Enterococcus faecalis; assay: Antibacterial activity against vancomycin-susceptible Enterococcus faecalis NR 31884 assessed as inhibition of bacterial growth incubated for 18 to 24 hrs by broth microdilution assay; format: functional; settings: time 18-24 hrs; outline: as §2
[15] = tested on: Enterococcus faecalis; assay: Antibacterial activity against vancomycin-susceptible Enterococcus faecalis NR 31888 assessed as inhibition of bacterial growth incubated for 18 to 24 hrs by broth microdilution assay; format: functional; settings: time 18-24 hrs; outline: as §2
[16] = Selectivity index, ratio of CC50 for cytotoxicity against african green monkey Vero cells assessed as reduction in cell viability to MIC for antibacterial activity against Staphylococcus aureus ATCC 29213 assessed as reduction in bacterial growth; format: toxicity, cell-based; settings: read-out: Selectivity Index
[17] = tested on: Staphylococcus aureus; assay: Antibacterial activity against methicilin-resistant Staphylococcus aureus NRS 100 assessed as reduction in bacterial growth; format: functional; outline: as §1
[18] = tested on: Staphylococcus aureus; assay: Antibacterial activity against methicilin-resistant Staphylococcus aureus NRS 191 assessed as reduction in bacterial growth; format: functional; outline: as §1
[19] = tested on: Enterococcus faecium; assay: Antibacterial activity against vancomycin-resistant Enterococcus faecium NR 31909 assessed as inhibition of bacterial growth
[20] = tested on: Staphylococcus aureus; assay: Antibacterial activity against methicilin-resistant Staphylococcus aureus NRS 192 assessed as reduction in bacterial growth; format: functional; outline: as §1
[21] = tested on: Staphylococcus aureus; assay: Antibacterial activity against methicilin-resistant Staphylococcus aureus NRS 119 assessed as reduction in bacterial growth; format: functional; outline: as §1
[22] = tested on: Acinetobacter baumannii; assay: Antibacterial activity against Acinetobacter baumannii BAA-1605 assessed as reduction in bacterial growth; format: functional; outline: as §2
[23] = tested on: Pseudomonas aeruginosa; assay: Antibacterial activity against Pseudomonas aeruginosa ATCC 27853 assessed as reduction in bacterial growth; format: functional; outline: as §2
[24] = tested on: Staphylococcus aureus; assay: Antibacterial activity against methicilin-resistant Staphylococcus aureus NRS 194 assessed as reduction in bacterial growth; format: functional; outline: as §1
[25] = tested on: Enterococcus faecium; assay: Antibacterial activity against vancomycin-resistant Enterococcus faecium NR 31903 assessed as inhibition of bacterial growth
[26] = tested on: Escherichia coli; assay: Antibacterial activity against Escherichia coli ATCC 25922 assessed as reduction in bacterial growth; format: functional; outline: as §2
[27] = tested on: Klebsiella pneumoniae; assay: Antibacterial activity against Klebsiella pneumoniae BAA-1705 assessed as reduction in bacterial growth; format: functional; outline: as §2

Row | MIC [8] [µg/mL] | MIC [22] [µg/mL] | MIC [23] [µg/mL] | MIC [26] [µg/mL] | MIC [27] [µg/mL] | Compound | MIC [2] [µg/mL] | MIC [4] [µg/mL] | MIC [5] [µg/mL] | MIC [7] [µg/mL] | MIC [11] [µg/mL] | MIC [13] [µg/mL] | MIC [14] [µg/mL] | MIC [15] [µg/mL] | further results
1 | 8 (≈ 22.5 µM) | > 64 | > 64 | > 64 | > 64 | O=C1N/C(=N\c2nc3ccccc3o2)S/C1=C\c1cccc(Cl)c1 | – | – | – | – | – | – | – | – | –
2 | – | – | – | – | – | CN[C@H](CC(C)C)C(=O)N[C@H]1C(=O)N[C@@H](CC(N)=O)C(=O)N[C@H]2C(=O)N[C@H]3C(=O)N[C@H](C(=O)N[C@H](C(=O)O)c4cc(O)cc(O)c4-c4cc3ccc4O)[C@H](O)c3ccc(c(Cl)c3)Oc3cc2cc(c3O[C@@H]2O[C@H](CO)[C@@H](O)[C@H](O)[C@H]2O[C@H]2C[C@](C)(N)[C@H](O)[C@H](C)O2)Oc2ccc(cc2Cl)[C@H]1O [VANCOMYCIN] | 2 (≈ 1.38 µM) | 2 (≈ 1.38 µM) | > 64 | > 64 | 2 (≈ 1.38 µM) | > 64 | 2 (≈ 1.38 µM) | 2 (≈ 1.38 µM) | –
3 | 8 (≈ 23.6 µM) | > 64 | > 64 | > 64 | > 64 | O=C1N/C(=N\c2nc3ccccc3o2)S/C1=C\c1cccc(F)c1 | – | – | – | – | – | – | – | – | –
4 | 4 (≈ 10.9 µM) | > 64 | > 64 | > 64 | > 64 | COc1ccc(/C=C2\S/C(=N/c3nc4ccccc4o3)NC2=O)cc1O | – | – | – | – | – | – | – | – | –
5 | > 64 | > 64 | > 64 | > 64 | > 64 | COc1cccc(/C=C2\S/C(=N/c3nc4ccccc4o3)NC2=O)c1 | – | – | – | – | – | – | – | – | –
6 | 8 (≈ 24.8 µM) | > 64 | > 64 | > 64 | > 64 | O=C1N/C(=N\c2nc3ccccc3o2)S/C1=C\c1ccccn1 | – | – | – | – | – | – | – | – | –
7 | 8 (≈ 23.6 µM) | > 64 | > 64 | > 64 | > 64 | O=C1N/C(=N\c2nc3ccccc3o2)S/C1=C\c1ccc(F)cc1 | – | – | – | – | – | – | – | – | –
8 | 4 (≈ 12.4 µM) | > 64 | > 64 | > 64 | > 64 | O=C1N/C(=N\c2nc3ccccc3o2)S/C1=C\c1ccccc1 | – | – | – | – | – | – | – | – | –
9 | 32 (≈ 79.9 µM) | > 64 | > 64 | > 64 | > 64 | O=C1N/C(=N\c2nc3ccccc3o2)S/C1=C\c1ccc(Br)cc1 | – | – | – | – | – | – | – | – | –
10 | – | – | – | – | – | CN(C)c1ccc(O)c2c1C[C@H]1C[C@H]3[C@H](N(C)C)C(O)=C(C(N)=O)C(=O)[C@@]3(O)C(O)=C1C2=O [MINOCYCLINE] | 0.5 (≈ 1.09 µM) | 0.5 (≈ 1.09 µM) | – | – | 8 (≈ 17.5 µM) | – | 0.5 (≈ 1.09 µM) | 0.5 (≈ 1.09 µM) | MIC [10]: 8 µg/mL (≈ 17.5 µM); MIC [19]: 8 µg/mL (≈ 17.5 µM); MIC [25]: 8 µg/mL (≈ 17.5 µM)

Row | Compound | MIC [8] [µg/mL] | MIC [22] [µg/mL] | MIC [23] [µg/mL] | MIC [26] [µg/mL] | MIC [27] [µg/mL] | MIC [2] [µg/mL] | MIC [4] [µg/mL] | MIC [5] [µg/mL] | MIC [7] [µg/mL] | MIC [11] [µg/mL] | MIC [13] [µg/mL] | MIC [14] [µg/mL] | MIC [15] [µg/mL] | further results
11 | O=C1N/C(=N\c2nc3ccccc3o2)S/C1=C\c1ccc(O)cc1 | 2 (≈ 5.93 µM) | > 64 | > 64 | > 64 | > 64 | 16 (≈ 47.4 µM) | 16 (≈ 47.4 µM) | 2 (≈ 5.93 µM) | 2 (≈ 5.93 µM) | 8 (≈ 23.7 µM) | 2 (≈ 5.93 µM) | 16 (≈ 47.4 µM) | 16 (≈ 47.4 µM) | MIC [1]: 2 µg/mL (≈ 5.93 µM); MIC [3]: 2 µg/mL (≈ 5.93 µM); MIC [6]: 1 µg/mL (≈ 2.96 µM); MIC [9]: 2 µg/mL (≈ 5.93 µM); MIC [10]: 0.25 µg/mL (≈ 0.741 µM); CC50 at 72 h [12]: > 40 µg/mL; selectivity ratio [16]: > 20; MIC [17]: 1 µg/mL (≈ 2.96 µM); MIC [18]: 2 µg/mL (≈ 5.93 µM); MIC [19]: 0.25 µg/mL (≈ 0.741 µM); MIC [20]: 2 µg/mL (≈ 5.93 µM); MIC [21]: 2 µg/mL (≈ 5.93 µM); MIC [24]: 2 µg/mL (≈ 5.93 µM); MIC [25]: 4 µg/mL (≈ 11.9 µM)
12 | C[C@@H](O)[C@H]1C(=O)N2C(C(=O)O)=C(S[C@@H]3CN[C@H](C(=O)N(C)C)C3)[C@H](C)[C@H]12 [MEROPENEM] | 0.125 (≈ 0.326 µM) | – | – | – | – | – | – | 64 (≈ 167 µM) | 64 (≈ 167 µM) | – | 8 (≈ 20.9 µM) | – | – | MIC [1]: 64 µg/mL (≈ 167 µM); MIC [3]: 4 µg/mL (≈ 10.4 µM); MIC [6]: 8 µg/mL (≈ 20.9 µM); MIC [9]: 64 µg/mL (≈ 167 µM); MIC [17]: 32 µg/mL (≈ 83.4 µM); MIC [18]: 64 µg/mL (≈ 167 µM); MIC [20]: 8 µg/mL (≈ 20.9 µM); MIC [21]: 64 µg/mL (≈ 167 µM); MIC [24]: 1 µg/mL (≈ 2.61 µM)
13 | C[C@H]1COc2c(N3CCN(C)CC3)c(F)cc3c(=O)c(C(=O)O)cn1c23 [LEVOFLOXACIN ANHYDROUS] | 0.125 (≈ 0.346 µM) | – | – | – | 64 (≈ 177 µM) | 0.25 (≈ 0.692 µM) | 0.25 (≈ 0.692 µM) | > 64 | 64 (≈ 177 µM) | 0.25 (≈ 0.692 µM) | 32 (≈ 88.6 µM) | 0.25 (≈ 0.692 µM) | 0.25 (≈ 0.692 µM) | MIC [1]: 32 µg/mL (≈ 88.6 µM); MIC [3]: 0.25 µg/mL (≈ 0.692 µM); MIC [6]: 8 µg/mL (≈ 22.1 µM); MIC [9]: 32 µg/mL (≈ 88.6 µM); MIC [10]: 64 µg/mL (≈ 177 µM); CC50 at 72 h [12]: > 100 µg/mL; MIC [17]: 0.25 µg/mL (≈ 0.692 µM); MIC [18]: 16 µg/mL (≈ 44.3 µM); MIC [19]: 64 µg/mL (≈ 177 µM); MIC [20]: 8 µg/mL (≈ 22.1 µM); MIC [21]: 16 µg/mL (≈ 44.3 µM); MIC [24]: 0.125 µg/mL (≈ 0.346 µM); MIC [25]: > 64 µg/mL
